Compound activity as filed in PubChem.
STAT1 inh – STAT1 signaling inhibitors, primary screen, cell-based, HTS, luciferase reporter | inhibition, % at 5.5 µM | NIH 3T3 STAT1-luciferase reporter, IFN-gamma, luminescence | 200,000 tested, 0.35% active;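 active means inhibition above a set limit, the mean inhibition across all tested compounds plus 3 SD, cut at about 34% in these data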
STAT3 inh-1 – IL-6 driven STAT3 reporter inhibitors, primary screen, U3A cells, luciferase, luminescence, MLSCN library; IL-6 STAT3-luciferase reporter; host cell line lacks STAT1; inhibition, % at 5.5 µM; 190,000 tested, 0.89% active; AID 862, 2007;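 active means inhibition above the mean inhibition across all screened compounds plus 3 SD, cut at about 44% in these data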
STAT1 act – STAT1 signaling activators, primary screen, cell-based, HTS, luciferase reporter; NIH 3T3 STAT1-luciferase reporter, IFN-gamma, luminescence; 100% = IFN-gamma alone, no compound; activation (% of control), % at 5.5 µM; 200,000 tested, 2.6% active; AID 932, 2007;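 active means activation above the screen-wide mean activation plus 3 SD, cut at about 130% in these data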
APP 5'UTR act – activators of APP 5'UTR luciferase reporter, primary screen, SH-SY5Y cells; SH-SY5Y APP 5'UTR luciferase reporter, luminescence; zero percent = DMSO vehicle wells; activation, % at 2 µM; 190,000 tested, 1% active;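 active means activation above a set limit, based on mean plus 3 SD of controls, cut at about 140% in these data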
NF-kB neuron act – activators of NF-kB expression in neurons, primary screen, cell-based, HTS. fold change at 12.5 µM. human neuronal cells, NF-kB reporter expression; stronger effect = higher value. AID 1239, 2008. 190,000 tested, 1.6% active; in the data active means fold change above about 3.3
STAT3 activator – IL-6 driven STAT3 reporter potentiators, primary screen, U3A cells, luciferase, luminescence, MLSCN library; IL-6 STAT3-luciferase reporter; 100% = signal with IL-6 EC80 alone; activation (% of control), % at 5.6 µM; 190,000 tested, 0.91% active;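 active means activation above the screen-wide mean of compound activation plus 3 SD, cut at about 130% in these data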
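Test system: Human STAT1-deficient U3A cells with stable STAT3-luciferase reporter | Also added: Interleukin-6, 33 ng/mL | Timing: Compound pre-incubation 1 h before IL-6, then 6 h stimulation at 37 °C | Technique: Luciferase reporter luminescence | Read-out: Percent of IL-6-only median luminescence | Benchmarks: IL-6-only wells as 100% reference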
STAT3 inh-2 – STAT3 reporter inhibitors, retest of hits, confirmation, U3A cells, luciferase, luminescence. inhibition, % at 5.7 µM. shares compounds with STAT3 inh-1. AID 1265, 2008. 1,200 tested, 45% active. IL-6 STAT3 luciferase reporter; cell line lacks STAT1;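 active means inhibition above the hit cutoff computed for the primary STAT3 screen, cut at about 44% in these data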
NFkB inh STAT3ct – NF-kB reporter inhibitors in human cells, confirmation, counter-screen for STAT3 inhibitor project, cell-based, HEK293T, luciferase, TNF-alpha stimulus; inhibition, % at 5.7 µM; shares compounds with STAT3 inh-1; TNF-alpha induced; 1,200 tested, 36% active;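 active means inhibition above the mean of solvent-only control wells plus 3 SD, cutoff set per campaign, cut at about 13% in these data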
STAT1 inh STAT3c – STAT1 reporter inhibitors, IFN-gamma induced, confirmation, counter-screen for STAT3 inhibitor project, cell-based, NIH 3T3, luciferase luminescence; NIH 3T3 STAT1-luciferase reporter; 1,200 tested, 27% active; shares compounds with STAT3 inh-1; AID 1317, 2008; inhibition, % at 5.7 µM;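 active means inhibition above the mean plus 3 SD of solvent-only control wells, limit set per screening run, cut at about 16% in these data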
Numbers stand for hits; n = inactive; x = no result given. This is a sample that favours compounds with a hit; in the whole collection about 4.9% have one here.

SMILES	STAT1 inh	STAT3 inh-1	STAT1 act	APP 5'UTR act	NF-kB neuron act	STAT3 activator	STAT3 inh-2	NFkB inh STAT3ct	STAT1 inh STAT3c
CCOc1cc(C(=S)N2CCOCC2)ccc1OS(=O)(=O)c1ccc(NC(C)=O)cc1	n	58	n	n	n	n	45	n	n
C[n+]1c2n(c3ccccc31)N=C(c1ccc(-c3ccccc3)cc1)CS2	n	66	n	n	n	n	n	n	29
Cc1c(C(C)C)c(=O)n(-c2ccc(S(=O)(=O)NC3CCCCC3)cc2)n1C	n	53	n	n	n	n	59	14	21
N=c1cc(C2(O)CCCCC2)n2c(nc3ccccc32)s1	n	61	n	185	4.1	n	n	n	n
Cc1sc(NC(=O)c2cccs2)nc1-c1ccccc1	n	n	n	n	n	n	x	x	x
O=[N+]([O-])c1cc(S(=O)(=O)C(F)(F)F)ccc1Sc1nc2ccccc2s1	n	n	n	n	n	n	x	x	x
Cc1csc(NC(=O)c2cc3c(s2)CCCC3)n1	n	86	n	165	n	n	55	n	n
c1ccc(-c2cn3c4c(sc3n2)CCCC4)cc1	n	82	n	n	n	n	59	50	n
Cn1nc(CC(=O)NCc2ccc(C(F)(F)F)cc2)c2ccccc2c1=O	n	n	n	n	n	n	x	x	x
CC(=O)CSc1nc2cc3c(cc2cc1C#N)OCCO3	n	78	n	n	5.7	n	n	n	n
C=CCn1c(C)cc(C(=O)COC(=O)CNC(=O)c2ccccc2)c1C	n	46	n	n	n	n	n	n	n
O=C(/C=C/c1ccc(Cl)cc1)Nc1nccs1	n	43.6	n	183.9	8.47	n	n	n	n
CCOc1ccccc1NC(=S)Nc1ncccc1C	n	n	n	n	n	n	x	x	x
Cc1ccc(-c2nc(NC(=O)c3nn(C)cc3[N+](=O)[O-])sc2C)cc1C	n	49	n	n	n	n	n	17	n
CCCOc1ccc(-c2nnc(-c3ccco3)o2)cc1	n	78	n	n	n	n	n	n	n
Cc1csc(NC(=O)Cc2nn(C)c(=O)c3ccccc23)n1	n	54	n	n	n	n	60	18	21
c1ccc2c(c1)OCC(CNc1ncnc3sccc13)O2 (stereo not drawn)	n	84	n	n	n	n	87	32	20
CCOC(=O)c1cc(-c2ccccc2)sc1NC(=O)c1cc(OC)c(OC)c(OC)c1	n	n	n	n	n	n	x	x	x
CCCn1c(CN(C)Cc2ccccc2)nc2c1c(=O)n(C)c(=O)n2C	n	46	n	n	n	n	n	n	n
CC1CC(C)CN(S(=O)(=O)c2ccc(NC(=S)NC(=O)c3ccccc3)cc2)C1 (stereo not drawn)	n	n	n	n	n	n	x	x	x
CC(C)Sc1nc2[nH]ncc2c(=O)[nH]1	n	n	n	n	n	n	x	x	x
Cc1cccc(Cn2c(NCCO)nc3c2c(=O)n(C)c(=O)n3C)c1	n	52	n	n	n	n	n	n	20
Cc1ccccc1-n1c(SCC(=O)NC(N)=O)nc2sc(-c3ccccc3)cc2c1=O	n	n	n	n	n	n	x	x	x
O=C(Nc1ccccc1)c1ccc(CN2CCc3ccccc3C2)cc1	n	52	n	n	n	n	64	n	n
O=C(NCc1cccc(Cl)c1)c1cc(COc2ccc3ncccc3c2)on1	n	45	n	n	n	n	62	15	21
SMILES	STAT1 inh	STAT3 inh-1	STAT1 act	APP 5'UTR act	NF-kB neuron act	STAT3 activator	STAT3 inh-2	NFkB inh STAT3ct	STAT1 inh STAT3c
CC(C)(C)C(=O)N1CCN(c2nc3ccccc3o2)CC1	n	n	n	n	n	n	x	x	x
O=C(CNC(=O)c1cccs1)OCC(=O)c1ccc([N+](=O)[O-])cc1	n	n	n	n	n	n	x	x	x
O=C(/C=C/Nc1ccc(F)cc1)c1cccs1	n	51	n	160	x	n	n	n	n
O=C(CCNc1n[nH]c(=O)[nH]c1=O)N/N=C\c1cccc(OCc2ccccc2)c1	n	n	n	n	n	n	x	x	x
Nc1nc(N2CCN(C(=O)c3ccco3)CC2)nc2ccccc12	n	n	n	n	n	n	x	x	x
O=C(N/N=C/c1ccccn1)c1ccc(N/N=C/c2ccccn2)cc1	n	n	n	n	n	n	x	x	x
O=S(=O)(c1ccc2oc3ccc(S(=O)(=O)N4CCCCC4)cc3c2c1)N1CCCCC1	n	n	n	n	n	n	x	x	x
CC1(c2ccccc2)NC(=S)N2C1NC(=S)N2c1ccccc1 (stereo not drawn)	n	n	n	n	n	n	x	x	x
O=C1COC(c2ccccc2)C2CCCCN12 (stereo not drawn)	n	n	n	n	n	n	x	x	x
CN1CCC(N(C)C(=S)NC(=O)c2cc(-c3cccc(Br)c3)nc3ccccc23)CC1	n	n	n	n	n	n	x	x	x
CC(=O)c1c(C)[nH]c(C(=O)CSc2nc3ccccc3n2C)c1C	n	50	n	n	n	n	n	n	n
CCc1ccc(OCC(=O)Nc2cccc3c2CCCC3)cc1	n	n	n	n	n	n	x	x	x
COc1ccc(-c2nsc3c(N4CCCC4)ncnc23)cc1	n	53	n	156	n	n	n	n	n
O=C(C(Cl)Cl)N1c2ccccc2OCC1c1ccccc1 (stereo not drawn)	n	50.2	n	n	n	n	n	n	n
Cc1ccc(C(=O)Nc2ccc(Cl)cn2)cc1	n	56	n	172	6.6	n	n	n	n
Cc1cc(C)c(S(=O)(=O)Nc2ccccc2-c2ccccc2)c(C)c1	n	n	n	n	n	n	x	x	x
O=C(O)CCn1c(=O)sc2ccccc21	n	n	n	n	n	n	x	x	x
CN(c1cccc(NC(=O)c2cccc([N+](=O)[O-])c2)c1)S(C)(=O)=O	n	n	n	n	n	n	x	x	x
S=C(NCC1CCCO1)N1CCN(Cc2ccccc2Cl)CC1 (stereo not drawn)	n	n	n	n	n	n	x	x	x
Cc1ccc(C(=O)Nc2nnc(SCC(=O)N3CCCc4ccccc43)s2)cc1	n	62	n	n	7.1	n	71	56	49
COc1cccc(OC)c1NC(=O)Cc1nn(C)c(=O)c2ccccc12	n	n	n	n	n	n	x	x	x
